In article PMC3523546 (Journal of Medicinal Chemistry, 2012):
Square brackets hold non-standard residues; d marks the D form. Peptide text beside a SMILES is read from it. * marks the point of attachment. FITC = O=C1OC2(c3ccc(O)cc3Oc3cc(O)ccc32)c2ccc(NC(=S)*)cc21; βAla = NCCC(=O)O

Experiments:
DU145 cells [1] = experiment: MTT proliferation assay, DU145; format: cell-based; details: 72 h
Method in brief: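 DU145 cells seeded at 1500 per well in RPMI 1640 with 5% FBS. After 24 h, medium changed and peptide added for 72 h. MTT added (1 mg/mL final) for 4 h, then formazan dissolved in 2-propanol–HCl. Metabolic activity normalised to vehicle (bidistilled water, 0.1% DMSO). IC50 from curve fitting; tabulated IC50 are means of five independent experiments.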

LNCaP cells [2] = experiment: MTT proliferation assay, LNCaP; format: cell-based; details: 72 h
Method in brief: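 LNCaP cells seeded at 2500 per well on poly-lysine-coated plates in RPMI 1640 with 10% FBS. Medium changed after 24 h, then peptide exposure for 72 h. MTT (1 mg/mL final) incubated 4 h; formazan dissolved in 2-propanol–HCl. Signal normalised to vehicle-treated cells (water, 0.1% DMSO).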

LNCaP cells [3] = experiment: Cell cycle analysis; format: cell-based; details: 200 μM, 96 h
Method in brief: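 LNCaP cells (4 × 10^5 per 10 cm dish) grown 24 h untreated, then given vehicle (0.1% DMSO) or 100 or 200 μM peptide in 10% FBS medium for 96 h, with medium changed every 24 h. Cells trypsinised, fixed in ice-cold ethanol (30 min, room temperature), and stained with propidium iodide plus RNaseA in HEPES pH 7.2 buffer. Flow cytometry: ≥10000 gated singlets. Phase percentages taken from living cells. Three experiments in duplicate; unpaired two-tailed t test.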

amino-peptidases = experiment: Stability of the peptide to amino-peptidases; format: in vitro ADME; details: N-terminal Leu replaced by DLeu, versus ML-peptide; unpublished data
DU145 cells [4] = experiment: Cellular uptake of FITC peptides by FACS; format: cell-based; details: for geometric mean of the distribution (GeoMean), range over both wash conditions: DU145, 10 μM FITC peptide, 1 h, FACS
Method in brief: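 DU145 cells (4 × 10^5) incubated 1 h in serum-free RPMI with 10 μM FITC-labelled peptide, then pelleted. Pellets washed twice with 0.05% trypsin, 5 min at 37 °C, to strip membrane-bound label. Propidium iodide (10 μg/mL, 2 min) excluded membrane-damaged cells. At least 10000 events acquired per sample, excluding clumps and debris. Uptake reported as geometric mean fluorescence.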

[5] = biological target: T1, P6 Lys hexapeptide inhibitor; experiment: enzyme inhibition assay
T1 chain: KLRVKR

[6] = biological target: T2, P6 Arg hexapeptide inhibitor; experiment: enzyme inhibition assay
T2 chain: RLRVKR

PC7 prodomain prodomain = biological target: T3, PC7 prodomain prodomain (Homo sapiens, UniProt Q16549); experiment: enzyme inhibition assay
T3 chain: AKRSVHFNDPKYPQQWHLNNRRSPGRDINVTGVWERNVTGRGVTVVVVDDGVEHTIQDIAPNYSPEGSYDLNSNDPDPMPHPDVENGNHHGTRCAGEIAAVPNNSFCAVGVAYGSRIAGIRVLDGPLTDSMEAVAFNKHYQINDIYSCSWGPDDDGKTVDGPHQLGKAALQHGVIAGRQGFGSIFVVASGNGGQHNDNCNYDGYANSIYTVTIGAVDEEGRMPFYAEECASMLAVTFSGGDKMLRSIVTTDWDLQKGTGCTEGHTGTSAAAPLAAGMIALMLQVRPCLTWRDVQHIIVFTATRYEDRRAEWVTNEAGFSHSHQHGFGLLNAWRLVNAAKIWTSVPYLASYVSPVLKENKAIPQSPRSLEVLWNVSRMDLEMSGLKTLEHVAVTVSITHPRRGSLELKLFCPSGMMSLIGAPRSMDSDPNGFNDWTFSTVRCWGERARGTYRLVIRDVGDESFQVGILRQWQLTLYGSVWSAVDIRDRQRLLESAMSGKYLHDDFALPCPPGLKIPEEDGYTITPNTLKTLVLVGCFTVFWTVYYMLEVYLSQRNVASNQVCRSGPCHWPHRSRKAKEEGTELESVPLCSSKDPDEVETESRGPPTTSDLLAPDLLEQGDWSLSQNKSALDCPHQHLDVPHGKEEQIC

[7] = biological target: T4, P6 Leu hexapeptide inhibitor; experiment: enzyme inhibition assay
T4 chain: LLRVKR

CC(=O)N[C@@H](CC(C)C)C(=O)N[C@@H](CC(C)C)C(=O)N[C@@H](CC(C)C)C(=O)N[C@@H](CC(C)C)C(=O)N[C@@H](CCCNC(=N)N)C(=O)N[C@H](C(=O)N[C@@H](CCCCN)C(=O)N[C@H](CCCNC(=N)N)C(N)=O)C(C)C [Ac-LLLLRVK[DArg]-NH2] (Ac-LLLLRVK[dR]-NH2)
inhibition of proliferation (DU145 cells [1]): poor proliferation inhibitor | inhibition of proliferation (LNCaP cells [2]): poor proliferation inhibitor

CC(=O)N[C@H](CC(C)C)C(=O)N[C@@H](CC(C)C)C(=O)N[C@@H](CC(C)C)C(=O)N[C@@H](CC(C)C)C(=O)N[C@@H](CCCNC(=N)N)C(=O)N[C@H](C(=O)N[C@@H](CCCCN)C(=O)N[C@@H](CCCNC(=N)N)C(N)=O)C(C)C [Ac-[DLeu]LLLRVKR-NH2]
increase in the G0/G1 population (LNCaP cells [3]): 10% | stability of the peptide to amino-peptidases (amino-peptidases): improved stability

CC(=O)N[C@@H](CCCNC(=N)N)C(=O)N[C@@H](C)C(=O)N[C@@H](CCCNC(=N)N)C(=O)N[C@@H](CCCNC(=N)N)C(=O)N[C@@H](CCCNC(=N)N)C(=O)N[C@@H](CCCCN)C(=O)N[C@@H](CCCCN)C(=O)N[C@@H](CCCNC(=N)N)C(=O)N[C@H](C(N)=O)[C@@H](C)O [reference compound]
inhibition of proliferation (DU145 cells [1]): no antiproliferative effects | inhibition of proliferation (LNCaP cells [2]): no antiproliferative effects

FITC-C8-LLLLRVKR-NH2 ({FITC-C8}-LLLLRVKR-NH2)
geometric mean of the distribution (GeoMean), range over both wash conditions (DU145 cells [4]): 260.08–261.95 | GeoMean compared to the control FITC-β-Ala-ML-peptide (DU145 cells [4]; DU145, FACS): 5 fold

FITC-[β-Ala]-LLLLRVKR-NH2 ({FITC-βAla}-LLLLRVKR-NH2)
geometric mean of the distribution (GeoMean), range over both wash conditions (DU145 cells [4]): 48.90–52.82

B1: PACE4 (protein)
chain: QVRSDPQALYFNDPIWSNMWYLHCGDKNSRCRSEMNVQAAWKRGYTGKNVVVTILDDGIERNHPDLAPNYDSYASYDVNGNDYDPSPRYDASNENKHGTRCAGEVAASANNSYCIVGIAYNAKIGGIRMLDGDVTDVVEAKSLGIRPNYIDIYSASWGPDDDGKTVDGPGRLAKQAFEYGIKKGRQGLGSIFVWASGNGGREGDYCSCDGYTNSIYTISVSSATENGYKPWYLEECASTLATTYSSGAFYERKIVTTDLRQRCTDGHTGTSVSAPMVAGIIALALEANSQLTWRDVQHLLVKTSRPAHLKASDWKVNGAGHKVSHFYGFGLVDAEALVVEAKKWTAVPSQHMCVAASDKRPRSIPLVQVLRTTALTSACAEHSDQRVVYLEHVVVRTSISHPRRGDLQIYLVSPSGTKSQLLAKRLLDLSNEGFTNWEFMTVHCWGEKAEGQWTLEIQDLPSQVRNPEKQGKLKEWSLILYGTAEHPYHTFSAHQSRSRMLELSAPELEPPKAALSPSQVEVPEDEEDYTAQSTPGSANILQTSVCHPECGDKGCDGPNADQCLNCVHFSLGSVKTSRKCVSVCPLGYFGDTAARRCRRCHKGCETCSSRAATQCLSCRRGFYHHQEMNTCVTLCPAGFYADESQKNCLKCHPSCKKCVDEPEKCTVCKEGFSLARGSCIPDCEPGTYFDSELIRCGECHHTCGTCVGPGREECIHCAKNFHFHDWKCVPACGEGFYPEEMPGLPHKVCRRCDENCLSCAGSSRNCSRCKTGFTQLGTSCITNHTCSNADETFCEMVKSNRLCERKLFIQFCCRTCLLAG
Ki [5]: 37 nM | Ki [6]: 40 nM | Ki (PC7 prodomain prodomain): 0.34 nM | Ki [7]: 49 nM
